Assay [1] is described as follows: Inhibition of rat recombinant PFT expressed in insect Sf9 cells by scintillation proximity assay.
Assay [2] has as its system Trypanosoma cruzi. The experiment in a line: Antitrypanosomal activity against Trypanosoma cruzi Tulahuen amastigotes infected in […] 3T3 cells after 7 days by alamar blue assay. The format is functional, organism-based. The settings on record: NIH3T3, 168 h. In outline:
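T. cruzi amastigotes grown inside mammalian host 3T3 cells were exposed to compounds to measure parasite killing.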
Background: The colour change of resazurin is a common sign of viable cells or microbes.

The target of a further assay is Cytochrome P450 3A4 (Homo sapiens, UniProt P08684). The experiment in a line: Inhibition of human recombinant CYP3A4. The format is ADME.
Chain of Cytochrome P450 3A4 (P08684 whole entry): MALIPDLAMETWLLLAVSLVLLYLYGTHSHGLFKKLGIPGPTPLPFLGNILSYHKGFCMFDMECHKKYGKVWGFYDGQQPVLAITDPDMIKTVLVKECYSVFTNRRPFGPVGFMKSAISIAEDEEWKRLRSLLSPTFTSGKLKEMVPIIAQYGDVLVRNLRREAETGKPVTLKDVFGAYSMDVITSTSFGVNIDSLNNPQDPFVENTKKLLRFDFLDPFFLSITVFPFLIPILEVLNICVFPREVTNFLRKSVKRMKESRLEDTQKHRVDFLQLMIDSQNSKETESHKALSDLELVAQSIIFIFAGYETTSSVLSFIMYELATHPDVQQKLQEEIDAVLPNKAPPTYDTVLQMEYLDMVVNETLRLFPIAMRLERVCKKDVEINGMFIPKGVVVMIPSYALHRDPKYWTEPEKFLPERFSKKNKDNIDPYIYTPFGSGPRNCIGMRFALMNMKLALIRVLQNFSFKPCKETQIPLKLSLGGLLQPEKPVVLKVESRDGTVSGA
Assay [3] has as its target Sterol 14-alpha demethylase (Trypanosoma cruzi (strain CL Brener)) (UniProt Q7Z1V1). Put plainly: Binding affinity to Trypanosoma cruzi recombinant lanosterol 14-alpha-demethylase by optical spectroscopy. In a few lines:
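Recombinant T. cruzi lanosterol 14α-demethylase at 1.4 μM was titrated with 0.2–2 μM compound. Binding was followed by difference optical spectroscopy of the visible heme Soret band.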

In assay [4] the test system is Trypanosoma cruzi. The experiment in a line: Ratio of EC50 for tipifarnib to drug for antitrypanosomal activity against Trypanosoma cruzi Tulahuen amastigotes infected in […] 3T3 cells after 7 days by alamar blue assay. Format: functional, NIH3T3.

Structures are written as SMILES. pEC50, pIC50: −log10 of the molar value. Active and inactive are the calls of the source. No cut-off for these calls is given here.

This note sets out measurements from ChEMBL document CHEMBL1157803 (J Med Chem, 2010).

Chain of Sterol 14-alpha demethylase (Trypanosoma cruzi (strain CL Brener)) (Q7Z1V1 whole entry, looked up): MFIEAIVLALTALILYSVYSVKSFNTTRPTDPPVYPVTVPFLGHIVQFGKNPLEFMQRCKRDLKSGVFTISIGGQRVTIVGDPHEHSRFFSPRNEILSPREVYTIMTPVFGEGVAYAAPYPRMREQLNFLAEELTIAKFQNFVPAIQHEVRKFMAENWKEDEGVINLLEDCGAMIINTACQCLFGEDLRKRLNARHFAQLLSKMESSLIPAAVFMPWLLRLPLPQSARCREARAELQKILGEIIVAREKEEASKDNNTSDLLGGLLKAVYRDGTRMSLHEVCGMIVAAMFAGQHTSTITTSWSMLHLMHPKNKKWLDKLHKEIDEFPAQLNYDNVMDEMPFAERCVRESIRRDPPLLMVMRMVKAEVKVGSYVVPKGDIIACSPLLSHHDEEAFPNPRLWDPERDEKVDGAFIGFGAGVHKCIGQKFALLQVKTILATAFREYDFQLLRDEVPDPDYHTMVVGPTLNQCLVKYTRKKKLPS

In the case of `CNC(c1ccc(Cl)cc1)(c1ccc2c(c1)c(-c1cccc(Cl)c1C)cc(=O)n2C)c1cncn1C` (centres undefined), the pIC50 in assay [1] was 6.02. Besides, the negative-log EC50 (pEC50) in the assay on Trypanosoma cruzi [2] is 8.30. As to `COC(c1ccc(Cl)cc1)(c1ccc2c(c1)c(-c1c(F)cccc1F)cc(=O)n2C)c1cncn1C` (centres undefined), the negative logarithm of the IC50 (pIC50) is less than 5.00 in assay [1] and 6.56 on Cytochrome P450 3A4. For the same compound, in the assay with Trypanosoma cruzi [2], the negative logarithm of the EC50 (pEC50) is 9.51. The result in assay [3] was Active. For the compound `CCn1cncc1C(NC)(c1ccc(Cl)cc1)c1ccc2c(c1)c(-c1cccc(Cl)c1)cc(=O)n2C` (centres undefined), in assay [1], the pIC50 is 7.18. This compound also gave a pEC50 in the assay on Trypanosoma cruzi [2] of 7.00. Regarding `COC(c1ccc(Cl)cc1)(c1ccc2c(c1)c(-c1cccc(Cl)c1)cc(=O)n2C)c1cncn1C` (centres undefined), the pIC50 in assay [1] is 7.19. The compound further had a pEC50 in the assay on Trypanosoma cruzi [2] of 8.51. For `COC(c1ccc(Cl)cc1)(c1ccc2c(c1)c(-c1cccc(C)c1)cc(=O)n2C)c1cncn1C` (centres undefined), in assay [1], the pIC50 was 7.07. Further, in the assay on Trypanosoma cruzi [2], the pEC50 is 8.92.

`COC(c1ccc(Cl)cc1)(c1ccc2c(c1)c(-c1c(Cl)cccc1Cl)cc(=O)n2C)c1cncn1C` (centres undefined): in assay [1], the pIC50 was less than 5.00. Besides, in the assay with Trypanosoma cruzi [2], the negative-log EC50 (pEC50) is 8.49. In the case of `CCn1cncc1C(O)(c1ccc(Cl)cc1)c1ccc2c(c1)c(-c1cccc(Cl)c1)cc(=O)n2C` (centres undefined), in assay [1], the negative-log IC50 (pIC50) is 7.52. The same compound gave a pEC50 in the assay on Trypanosoma cruzi [2] of 6.64. Turning to `COC(c1ccc(Cl)cc1)(c1ccc2c(c1)c(-c1cccc(Cc3ccccc3)c1)cc(=O)n2C)c1cncn1C` (centres undefined), the negative-log EC50 (pEC50) in the assay with Trypanosoma cruzi [2] is 7.08.

For `COC(c1ccc(Cl)cc1)(c1ccc2c(c1)c(-c1cccc(Cl)c1C)cc(=O)n2C)c1cncn1C` (centres undefined), the pIC50 in assay [1] is less than 5.30. In the assay on Trypanosoma cruzi [2], this compound showed a negative-log EC50 (pEC50) of 9.22. Also, the “Ratio EC50” value with Trypanosoma cruzi [4] came to 10.

As to `COC(c1ccc(Cl)cc1)(c1ccc2c(c1)c(-c1ccccc1F)cc(=O)n2C)c1cncn1C` (centres undefined), the pIC50 in assay [1] was 5.73. This compound had a negative logarithm of the EC50 (pEC50) in the assay with Trypanosoma cruzi [2] of 9.10. Consider `COC(c1ccc(Cl)cc1)(c1ccc2c(c1)c(-c1cccc(F)c1)cc(=O)n2C)c1cncn1C` (centres undefined), for which the pIC50 in assay [1] was 6.46. The compound also gave a pEC50 in the assay with Trypanosoma cruzi [2] of 8.96. `COC(c1ccc(Cl)cc1)(c1ccc2c(c1)c(-c1cc(C)cc(C)c1)cc(=O)n2C)c1cncn1C` (centres undefined): in assay [1], the pIC50 was 6.33. In the assay on Trypanosoma cruzi [2], this compound had a negative logarithm of the EC50 (pEC50) of 8.85.

For the compound `COC(c1ccc(Cl)cc1)(c1ccc2c(c1)c(-c1ccccc1)cc(=O)n2C)c1cncn1C` (centres undefined), the negative logarithm of the IC50 (pIC50) in assay [1] is 6.48; at Cytochrome P450 3A4, 5.63. Further, the pEC50 in the assay on Trypanosoma cruzi [2] is 9.10. Regarding `COC(c1ccc(Cl)cc1)(c1ccc2c(c1)c(-c1ccc(F)cc1)cc(=O)n2C)c1cncn1C` (centres undefined), in assay [1], the pIC50 was 6.00. Besides, the pEC50 with Trypanosoma cruzi [2] is 9.30. For the compound `COC(c1ccc(Cl)cc1)(c1ccc2c(c1)c(-c1ccc(C)cc1)cc(=O)n2C)c1cncn1C` (centres undefined), in assay [1], the negative-log IC50 (pIC50) is 6.39. This compound showed a negative logarithm of the EC50 (pEC50) in the assay on Trypanosoma cruzi [2] of 8.70. Turning to `Cn1cncc1[C@@](N)(c1ccc(Cl)cc1)c1ccc2c(c1)c(-c1cccc(Cl)c1)cc(=O)n2C` [TIPIFARNIB], the pIC50 in assay [1] was 9.15.

On to `COC(c1ccc(Cl)cc1)(c1ccc2c(c1)c(-c1c(C)cccc1C)cc(=O)n2C)c1cncn1C` (centres undefined), for which, in assay [1], the pIC50 is less than 5.00. This compound gave a negative logarithm of the EC50 (pEC50) with Trypanosoma cruzi [2] of 8.74.

For `COC(c1ccc2ccccc2c1)(c1ccc2c(c1)c(-c1cccc(Cl)c1)cc(=O)n2C)c1cncn1C` (centres undefined), in assay [1], the pIC50 is 5.64. In addition, in the assay with Trypanosoma cruzi [2], the pEC50 is 8.66. In the case of `COC(c1ccc(Cl)cc1)(c1ccc2c(c1)c(-c1ccc(Cl)cc1)cc(=O)n2C)c1cncn1C` (centres undefined), the results for the pIC50 (in assay [1]; on Cytochrome P450 3A4) were 5.22 and 6.03, respectively. In the assay on Trypanosoma cruzi [2], this compound had a pEC50 of 9.09. In the case of `CCn1cncc1C(N)(c1ccc(Cl)cc1)c1ccc2c(c1)c(-c1cccc(Cl)c1)cc(=O)n2C` (centres undefined), in assay [1], the negative-log IC50 (pIC50) is 7.55. In the assay with Trypanosoma cruzi [2], this compound gave a pEC50 of 6.93. With `COC(c1ccc(C(F)(F)F)cc1)(c1ccc2c(c1)c(-c1cccc(Cl)c1)cc(=O)n2C)c1cncn1C` (centres undefined), in the assay with Trypanosoma cruzi [2], the negative logarithm of the EC50 (pEC50) was 8.30. `CCn1cncc1C(OC)(c1ccc(Cl)cc1)c1ccc2c(c1)c(-c1cccc(Cl)c1)cc(=O)n2C` (centres undefined): in assay [1], the pIC50 was 6.01. In the assay on Trypanosoma cruzi [2], the pEC50 is 8.52.

With `COC(c1ccc(Cl)cc1)(c1ccc2c(c1)c(-c1ccccc1C)cc(=O)n2C)c1cncn1C` (centres undefined), the pIC50 in assay [1] was 5.49. Also, in the assay on Trypanosoma cruzi [2], the negative logarithm of the EC50 (pEC50) was 9.15. On the same counts, the results for `CCOC(c1ccc(Cl)cc1)(c1ccc2c(c1)c(-c1cccc(Cl)c1C)cc(=O)n2C)c1cncn1C` (centres undefined) are less than 5.00 and 7.57. Take `COC(c1ccc(Cl)cc1)(c1ccc2c(c1)c(-c1cccc(C(F)(F)F)c1)cc(=O)n2C)c1cncn1C` (centres undefined): the pIC50 in assay [1] was 5.88. In addition, the pEC50 in the assay with Trypanosoma cruzi [2] is 7.92. Compound `COC(c1ccc(C(C)C)cc1)(c1ccc2c(c1)c(-c1cccc(Cl)c1)cc(=O)n2C)c1cncn1C` (centres undefined) had a pEC50 in the assay on Trypanosoma cruzi [2] of 7.48.

The compound `COC(c1ccc(Cl)cc1)(c1ccc2c(c1)c(-c1cccc(-c3ccccc3)c1)cc(=O)n2C)c1cncn1C` (centres undefined) gave a pEC50 in the assay with Trypanosoma cruzi [2] of 6.49. Against the preceding compound, the pEC50 is 0.99 log units lower.

Consider `Cn1cncc1C(O)(c1ccc(Cl)cc1)c1ccc2c(c1)c(-c1cccc(Cl)c1)cc(=O)n2C` (centres undefined), for which the negative-log IC50 (pIC50) in assay [1] is 8.10. In the assay on Trypanosoma cruzi [2], this compound gave a pEC50 of 7.77. For `Cc1c(Cl)cccc1-c1cc(=O)n(C)c2ccc(C(O)(c3ccc(Cl)cc3)c3cncn3C)cc12` (centres undefined), in that order: 6.10 and 6.95. In the assay on Trypanosoma cruzi [2], `COC(c1ccc(C)cc1)(c1ccc2c(c1)c(-c1cccc(Cl)c1)cc(=O)n2C)c1cncn1C` (centres undefined) had a pEC50 of 8.52. As to `COC(c1ccc(Cl)cc1)(c1ccc2c(c1)c(-c1ccccc1C(F)(F)F)cc(=O)n2C)c1cncn1C` (centres undefined), in assay [1], the negative logarithm of the IC50 (pIC50) is less than 5.30. In addition, in the assay on Trypanosoma cruzi [2], the pEC50 was 9.10.

In the case of `CCc1ccc(C(OC)(c2ccc3c(c2)c(-c2cccc(Cl)c2)cc(=O)n3C)c2cncn2C)cc1` (centres undefined), the pEC50 in the assay with Trypanosoma cruzi [2] is 8.00. Consider `CCCOC(c1ccc(Cl)cc1)(c1ccc2c(c1)c(-c1cccc(Cl)c1C)cc(=O)n2C)c1cncn1C` (centres undefined), for which the pIC50 in assay [1] was less than 5.30. In the assay on Trypanosoma cruzi [2], the pEC50 is 7.16.

The term pIC50 denotes the negative decadic logarithm of the IC50, by convention in mol/L. The term pEC50 denotes −log10 of the EC50, conventionally taken in molar units. High values mean a low EC50, low ones a high EC50.
